From ChEMBL document CHEMBL1125426, “Muscarinic receptor subtype specificity of (N,N-dialkylamino)alkyl 2-cyclohexyl-2-phenylpropionates: cylexphenes (cyclohexyl-substituted aprophen analogues)” (J Med Chem, 1992) come the findings set out here.

The target of experiment [1] is T1, Muscarinic acetylcholine receptor M1 (Homo sapiens, UniProt P11229).
T1 sequence (P11229 whole entry): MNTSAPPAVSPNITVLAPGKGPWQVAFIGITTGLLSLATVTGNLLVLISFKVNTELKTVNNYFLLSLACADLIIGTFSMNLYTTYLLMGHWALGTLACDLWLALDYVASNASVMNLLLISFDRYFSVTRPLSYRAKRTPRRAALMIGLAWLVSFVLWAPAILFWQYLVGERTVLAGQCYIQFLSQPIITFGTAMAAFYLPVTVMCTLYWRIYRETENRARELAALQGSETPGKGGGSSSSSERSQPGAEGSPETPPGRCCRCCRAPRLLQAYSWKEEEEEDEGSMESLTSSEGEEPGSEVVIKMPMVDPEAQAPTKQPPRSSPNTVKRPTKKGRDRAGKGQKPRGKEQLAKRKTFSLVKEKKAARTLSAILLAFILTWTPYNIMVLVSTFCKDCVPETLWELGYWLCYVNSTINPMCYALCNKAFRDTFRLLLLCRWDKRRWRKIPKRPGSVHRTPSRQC
The experiment can be described thus: Antimuscarinic potency and subset specificity was characterised by its inhibition of the [3H]NMS Binding to Muscarinic acetylcholine receptor M1 subtype. In short, it runs like this: (§1)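 Membranes, by hypotonic lysis (2 mM Tris-HCl pH 7.2, 1 mM EDTA) and 50000g spins, from A9 L cells stably carrying cloned brain m1 or m3, heart (M2) or NG108-15 cells (M4). 150-300 µg protein incubated 60 min at 37 °C in PBS pH 7.2 with 0.5 nM [3H]NMS and varied compound levels. Filtration and scintillation counting. Nonspecific binding taken with 1 µM atropine. Ki from LIGAND with KD 235 (m1), 426 (M2), 164 (m3), 144 (M4) pM. Three to six experiments.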

The target of experiment [2] is Muscarinic acetylcholine receptor M1 and M3 (Homo sapiens) (UniProt P20309+P11229). Kind of experiment: Selectivity index is defined as the ratio of Ki value for m1 receptor / Ki value for m3 receptor. Format: protein assay.
A short description of experiment [3]: Selectivity index is defined as the ratio of Ki value for m3 receptor / Ki value for M4 receptor.
The target of experiment [4] is T2, Muscarinic acetylcholine receptor M2 (Homo sapiens, UniProt P08172).
T2 sequence (P08172 whole entry): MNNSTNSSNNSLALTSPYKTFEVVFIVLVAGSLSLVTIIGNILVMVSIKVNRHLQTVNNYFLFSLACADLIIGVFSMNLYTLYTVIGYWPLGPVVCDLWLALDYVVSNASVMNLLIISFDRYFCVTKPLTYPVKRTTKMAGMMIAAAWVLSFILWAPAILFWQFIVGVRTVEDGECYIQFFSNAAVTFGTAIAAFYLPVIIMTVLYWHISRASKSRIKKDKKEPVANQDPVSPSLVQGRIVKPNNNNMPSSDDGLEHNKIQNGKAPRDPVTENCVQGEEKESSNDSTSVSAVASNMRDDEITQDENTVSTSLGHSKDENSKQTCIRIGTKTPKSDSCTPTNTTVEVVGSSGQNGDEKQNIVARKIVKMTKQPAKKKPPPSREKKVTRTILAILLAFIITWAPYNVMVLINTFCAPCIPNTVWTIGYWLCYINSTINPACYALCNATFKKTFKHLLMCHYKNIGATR
Kind of experiment: Antimuscarinic potency and subset specificity was characterised by its inhibition of the [3H]NMS Binding to Muscarinic acetylcholine receptor M2 subtype. In short, it runs like this: as §1

Experiment [5] is described as follows: Selectivity ratio relative to atropine is [(atropine IC50 value for pancreas)/(compound IC50 value for pancreas)] / [(atropine KB value for ileum) /(compound KB value for ileum)]. Format: tissue-based. In short, it runs like this:
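Rat pancreatic acini from male Sprague-Dawley rats, collagenase digested, exposed to 10^-5 M carbachol with varied compound levels. […] Ileum KB comes from Schild plots on male guinea pig distal ileum at 37 °C, ACh-induced isometric contraction, compound added 30 s before ACh. Ratio as printed, referenced to atropine.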

Experiment [6] has as its target T3, Muscarinic acetylcholine receptor M3 (Homo sapiens, UniProt P20309). The experiment can be described thus: Antimuscarinic potency and subset specificity was characterised by its inhibition of the [3H]NMS Binding to Muscarinic acetylcholine receptor M3 subtype. An outline of the steps: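 Membranes from A9 L cells stably transfected with cloned m3 receptor (brain library), lysed in 2 mM Tris-HCl pH 7.2/1 mM EDTA, centrifuged 50000g. 150-300 µg protein incubated 60 min, 37 °C with 0.5 nM [3H]NMS plus varied compound concentrations in PBS pH 7.2; filtration, scintillation counting. Nonspecific binding: 1 µM atropine. Ki via LIGAND using KD 164 pM; mean of 3-6 experiments ± SD.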

Experiment [7] addresses T4, Muscarinic acetylcholine receptor M4 (Homo sapiens, UniProt P08173).
T4 sequence (P08173 whole entry): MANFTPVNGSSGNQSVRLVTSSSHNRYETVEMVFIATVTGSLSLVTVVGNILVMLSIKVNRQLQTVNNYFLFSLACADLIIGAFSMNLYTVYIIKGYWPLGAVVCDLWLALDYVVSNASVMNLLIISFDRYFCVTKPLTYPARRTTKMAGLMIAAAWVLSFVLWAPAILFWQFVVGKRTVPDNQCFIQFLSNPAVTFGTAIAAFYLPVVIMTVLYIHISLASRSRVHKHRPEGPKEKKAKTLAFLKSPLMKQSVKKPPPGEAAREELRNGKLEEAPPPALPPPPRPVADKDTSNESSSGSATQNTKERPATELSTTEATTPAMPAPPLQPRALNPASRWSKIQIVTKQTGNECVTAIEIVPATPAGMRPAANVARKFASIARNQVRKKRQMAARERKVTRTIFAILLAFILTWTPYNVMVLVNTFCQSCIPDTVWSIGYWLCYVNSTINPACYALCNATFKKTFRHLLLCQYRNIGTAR
The experiment can be described thus: Antimuscarinic potency and subset specificity was characterised by its inhibition of the [3H]NMS Binding to Muscarinic acetylcholine receptor M4 subtype. An outline of the steps: as §1

In experiment [8] the target is T2, Muscarinic acetylcholine receptor M2. The experiment can be described thus: Antimuscarinic potency and subset specificity was characterised by inhibition of the [3H]NMS Binding to Muscarinic acetylcholine receptor M2 subtype. An outline of the steps: as §1
Experiment [9] deals with T1, Muscarinic acetylcholine receptor M1. The experiment can be described thus: Antimuscarinic potency and subset specificity was characterised by inhibition of the [3H]NMS Binding to Muscarinic acetylcholine receptor M1 subtype. An outline of the steps:
as §1

For experiment [10], the target named is T3, Muscarinic acetylcholine receptor M3. The experiment can be described thus: Antimuscarinic potency and subset specificity was characterised by its inhibition of the [3H]NMS Muscarinic acetylcholine receptor M3 subtype. An outline of the steps: as §1

Sequence of Muscarinic acetylcholine receptor M1 and M3 (Homo sapiens) (P20309 whole entry, looked up, one chain of several): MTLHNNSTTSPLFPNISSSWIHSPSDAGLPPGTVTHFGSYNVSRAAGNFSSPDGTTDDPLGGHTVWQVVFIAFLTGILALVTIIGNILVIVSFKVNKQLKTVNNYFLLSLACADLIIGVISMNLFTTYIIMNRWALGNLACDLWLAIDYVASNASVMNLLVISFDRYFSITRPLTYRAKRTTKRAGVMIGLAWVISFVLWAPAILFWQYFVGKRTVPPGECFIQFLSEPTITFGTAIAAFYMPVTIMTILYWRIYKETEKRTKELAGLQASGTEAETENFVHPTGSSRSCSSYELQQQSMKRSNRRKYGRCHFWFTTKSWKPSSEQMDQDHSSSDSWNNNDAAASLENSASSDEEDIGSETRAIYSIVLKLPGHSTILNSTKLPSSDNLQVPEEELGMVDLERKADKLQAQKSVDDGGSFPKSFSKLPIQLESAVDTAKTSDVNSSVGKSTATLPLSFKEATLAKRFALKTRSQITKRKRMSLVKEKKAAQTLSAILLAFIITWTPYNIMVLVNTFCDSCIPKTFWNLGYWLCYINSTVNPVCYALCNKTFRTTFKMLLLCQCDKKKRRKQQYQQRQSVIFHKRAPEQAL
T3 sequence (P20309 whole entry): as the sequence (P20309 whole entry, looked up, one chain of several) above

Turning to `CN(C)CCCOC(=O)C(C)(c1ccccc1)C1CCCCC1` (centres undefined), the Ki in [1] came to 1.9 nM; in experiment [4], 26.9 nM; in [6] it was 1.7 nM; in experiment [7], 1.5 nM. Further, the Selectivity ratio in experiment [2] and in experiment [3] was 0.9 in each case. In experiment [5], the Selectivity was 30.8.

As for `CCN(CC)CCCOC(=O)C(C)(c1ccccc1)C1CCCCC1` (centres undefined), the Ki in [1] worked out at 2.9 nM; in experiment [4], 19.7 nM; in experiment [6], 4 nM; in experiment [7] it was 4.6 nM. The Selectivity ratio amounted to 1.4 in experiment [2] and 1.2 in experiment [3]. The Selectivity in experiment [5] was 19.1.

As for `CCN(CC)CCCCCOC(=O)C(C)(c1ccccc1)C1CCCCC1` (centres undefined), the inhibition constant Ki was found to be 298 nM in experiment [1], 246 nM in experiment [4], 178 nM in experiment [6] and 173 nM in experiment [7]. Also, the Selectivity ratio in experiment [2] came to 0.6; in [3] it was 1. The Selectivity in experiment [5] worked out at 11.5.

For `CN(C)CCCCOC(=O)C(C)(c1ccccc1)C1CCCCC1` (centres undefined), the Ki in experiment [1] was found to be 40.7 nM; in experiment [4], 258 nM; in [6], 31.2 nM; in experiment [7] it was 65.6 nM.

With `CCN(CC)CCOC(=O)C(C)(c1ccccc1)c1ccccc1` [APROFENE], the Ki in experiment [8] came out at 9.3 nM; in experiment [9], 2.1 nM; in experiment [7], 7.4 nM.

`CCN(CC)CCCCOC(=O)C(C)(c1ccccc1)C1CCCCC1` (centres undefined): the Ki in experiment [1] is 111 nM; in [4], 248 nM; in experiment [6], 160 nM; in experiment [7] it was 209 nM.

Consider `CCN(CC)CCOC(=O)C(C)(c1ccccc1)C1CCCCC1` (centres undefined), for which the Ki in experiment [1] was determined as 4 nM; in [10] it was 9.9 nM; in [4] it was 23.4 nM; in experiment [7], 18.5 nM. The results for the Selectivity ratio in [2] and in [3] were 2.5 and 1.9, respectively. Further, the Selectivity in experiment [5] was determined as 16.7.
